Compound activity (PubChem)
Hits are enriched below; roughly 2.3% of the tested compounds scored in any of these assays.
PLCb3 inh: human PLC-beta3 inhibitors, primary screen, biochemical, fluorescence; 1-phosphatidylinositol 4,5-bisphosphate phosphodiesterase beta-3 (Homo sapiens), Q01970; Purified PLC-beta3, fluorogenic substrate; inhibition, % at 12.2 µM; 0.18% of 370,000 active; AID 720704, 2013; in the data active means inhibition above about 11%;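 further: 0% = median of compound wells on plate and 100% = full blocker control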
TbMetRS inhib: T. brucei MetRS inhibitors, primary screen, biochemical, luminescence. inhibition, % at 11.9 µM. purified T. brucei MetRS, ATP depletion, Kinase-Glo luminescence. 0.4% of 360,000 active. methionyl-tRNA synthetase (Trypanosoma brucei brucei);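 active means inhibition above a per-plate cutoff of the control wells' mean inhibition plus 3 SD, cut at about 5.5% in these data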;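 further: 0% = DMSO wells median and 100% = median of wells with control inhibitor compound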
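Material – parasite MetRS enzyme · Medium – HEPES-MgCl2-KCl buffer plus DTT, spermine, BSA, pyrophosphatase · Reagent – ATP, methionine and E. coli bulk tRNA substrates · Times – 15 min enzyme-compound preincubation, 2 h reaction, 10 min detection, 25 °C · Measured by – luminescence of leftover ATP · Evaluation – percent inhibition relative to median high and low control wells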
ADAM17 inh: ADAM17 inhibitors, primary screen, biochemical, QFRET; recombinant ADAM17, EDANS/DABCYL FRET peptide cleavage; inhibition, % at 6.95 µM; 0.83% of 370,000 active;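 active means inhibition above the mean of compounds lying between control limits plus 3 SD, set per campaign, cut at about 8.5% in these data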;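 further: 0% = DMSO-only wells as the low control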
ADAM10 inh: human ADAM10 inhibitors, primary screen, biochemical, QFRET, HTS; inhibition, % at 7 µM; recombinant ADAM10, EDANS/DABCYL FRET peptide cleavage, 3 h; 0.62% of 370,000 active; AID 720582, 2013; Disintegrin and metalloproteinase domain-containing protein 10 (Homo sapiens), O14672;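 active means inhibition above a per-campaign cutoff equal to the mean of compounds falling between control-based bounds plus 3 SD, cut at about 20% in these data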;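 further: 0% = DMSO wells while the 100% control is not disclosed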
PLCg1 inh: PLC-gamma1 enzyme inhibitors, primary screen, biochemical, fluorescence, purified enzyme | 0.84% of 370,000 active | fluorogenic substrate | inhibition, % at 12.2 µM | 1-phosphatidylinositol 4,5-bisphosphate phosphodiesterase gamma-1 (Homo sapiens), P19174; in the data active means inhibition above about 9.5%
ADAM10 counter: ADAM10 inhibitors, counter-screen for ADAM17 exosite inhibitor project, biochemical, FRET, human ADAM10; shares compounds with ADAM17 inh; inhibition, % at 6.95 µM; AID 743256, 2014; recombinant ADAM10, EDANS/DABCYL FRET peptide cleavage, 3 h; 47% of 2,900 active;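 active means mean inhibition over the triplicate runs exceeds the activity threshold set in the earlier primary screen, cut at about 20% in these data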;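 further: 0% = DMSO wells and 100% = marimastat wells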
ADAM17 confirm: ADAM17 inhibitors, hit retest, confirmation, biochemical, QFRET peptide cleavage; inhibition, % at 6.95 µM; 65% of 2,900 active; shares compounds with ADAM17 inh; recombinant ADAM17, EDANS/DABCYL QFRET peptide cleavage;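 active means mean inhibition across replicates above the hit cutoff set in the primary screen, cut at about 8.5% in these data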;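 further: 0% = DMSO wells and 100% = marimastat wells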
* marks the source's active call; other numbers are inactive results.

Results for O=C1CCC/C1=c1\s/c(=C/c2cccnc2)c(=O)n1-c1ccccc1 ?
PLCb3 inh: -3; TbMetRS inhib: 0; ADAM17 inh: 1; ADAM10 inh: 1; PLCg1 inh: -2

How did CN1OC[C@@H]2CN[C@H](c3ccc(N4CCCCC4)cc3)C[C@@H]21 do in these assays?
PLCb3 inh: -35; ADAM17 inh: -8; ADAM10 inh: -10; PLCg1 inh: -28

How did Cn1nccc1C(=O)Nc1cccc(S(=O)(=O)N2CCOCC2)c1 do in these assays?
PLCb3 inh: 2; TbMetRS inhib: 0; ADAM17 inh: 1; ADAM10 inh: -2; PLCg1 inh: 0

How did O=C(NCc1cccnc1)c1ccccc1-c1ccccc1 do in these assays?
PLCb3 inh: -1; TbMetRS inhib: 0; ADAM17 inh: -8; ADAM10 inh: -11; PLCg1 inh: -4

How did CN(C)/C=N/c1ncnc2c1cnn2-c1ccc(C(F)(F)F)cn1 do in these assays?
PLCb3 inh: 5; TbMetRS inhib: -1; ADAM17 inh: 9.2*; ADAM10 inh: 14; PLCg1 inh: 5; ADAM10 counter: -6; ADAM17 confirm: 2

What do the screens show for `OC(c1ccccc1)(c1ccccc1)C1CCN(CCCOc2ccc(C(F)(F)F)cc2)CC1`?
PLCb3 inh: 1; ADAM17 inh: 11*; ADAM10 inh: 11; PLCg1 inh: 3; ADAM10 counter: 24*; ADAM17 confirm: 9.8*

Results for COc1cccc(CNC(=O)CCS(=O)(=O)c2ccc3c(c2)NC(=O)CS3)c1 ?
PLCb3 inh: -1; TbMetRS inhib: 0; ADAM17 inh: 8.7*; ADAM10 inh: 1; PLCg1 inh: 3; ADAM10 counter: -9; ADAM17 confirm: 0

What do the screens show for `CCC(Oc1ccccc1C)C(=O)N1CCCN(C)CC1` (stereo unspecified)?
PLCb3 inh: -5; TbMetRS inhib: 0; ADAM17 inh: -9; ADAM10 inh: -1; PLCg1 inh: 4

Results for Cc1cc(C)c2c(=O)[nH][nH]c2n1 ?
PLCb3 inh: -2; TbMetRS inhib: 0; ADAM17 inh: 12*; ADAM10 inh: 5; PLCg1 inh: -1; ADAM10 counter: 1; ADAM17 confirm: 7

What do the screens show for `CN(C)S(=O)(=O)n1cc(/C=C(\NC(=O)c2ccccc2Cl)C(=O)NCCCN2CCOCC2)c2ccccc21`?
PLCb3 inh: 1; TbMetRS inhib: 0; ADAM17 inh: 6; ADAM10 inh: 6; PLCg1 inh: 4

How did CC(=O)c1cccc(NC(=O)C2CCCC2)c1 do in these assays?
PLCb3 inh: 4; TbMetRS inhib: 0; ADAM17 inh: 9.5*; ADAM10 inh: -1; PLCg1 inh: 9; ADAM10 counter: -7; ADAM17 confirm: -3

Results for COc1ccc(-c2csc(NC(=O)C3COc4ccccc4O3)n2)cc1OC (stereo unspecified) ?
PLCb3 inh: -1; TbMetRS inhib: 0; ADAM17 inh: 8.9*; ADAM10 inh: 11; PLCg1 inh: 4; ADAM10 counter: 15; ADAM17 confirm: 10*

How did COc1cccc(CNC(=O)COC(=O)c2c(NC(C)=O)sc(C)c2C)c1 do in these assays?
PLCb3 inh: 2; TbMetRS inhib: 0; ADAM17 inh: 0; ADAM10 inh: 7; PLCg1 inh: 2

Results for CCC(=O)Nc1cccc(C2=NOC3(C2)C[C@@H](C(N)=O)N(C(=O)c2ccccc2C(=O)c2ccccc2)C3)c1 (stereo partly specified) ?
PLCb3 inh: -1; TbMetRS inhib: -1; ADAM17 inh: -5; ADAM10 inh: -11; PLCg1 inh: 1

Results for Nc1ccn([C@H]2CS[C@@H](CO)O2)c(=O)n1 ?
PLCb3 inh: 0; TbMetRS inhib: 1; ADAM17 inh: -5; ADAM10 inh: -6; PLCg1 inh: -2
